Common to all, as to type: ADME, Callithrix jacchus
Data set [1] in a line: Drug metabolism in marmoset liver microsomes assessed as 4-hydroxydebrisoquine formation at 500 uM after 180 mins by NMR analysis. Conditions: 3 h. In short, it runs like this:
(§1)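 Large-scale incubation to generate metabolites for structural identification. Pooled marmoset liver microsomal protein 4 mg/ml (batch 1), 6 mM NADPH, 50 mM Tris-HCl pH 7.69, total 35 ml. Reaction started with [14C]debrisoquine to a final concentration of 500 µM and incubated for 180 min.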

The nature of data set [2]: Drug metabolism in marmoset liver microsomes assessed as 5-hydroxydebrisoquine formation at 500 uM after 180 mins by NMR analysis. Conditions: 3 h. An outline of the steps: as §1
Data set [3] is described as follows: Drug metabolism in marmoset liver microsomes assessed as 6-hydroxydebrisoquine formation at 500 uM after 180 mins by NMR analysis. Conditions: 3 h. An outline of the steps:
as §1

Data set [4] is described as follows: Drug metabolism in marmoset liver microsomes assessed as 7-hydroxydebrisoquine formation at 500 uM after 180 mins by NMR analysis. Conditions: 3 h. In short, it runs like this: as §1
Data set [5] is described as follows: Drug metabolism in marmoset liver microsomes assessed as 8-hydroxydebrisoquine formation at 500 uM after 180 mins by NMR analysis. Conditions: 3 h. An outline of the steps: as §1
Data set [6] can be described thus: Drug metabolism in marmoset liver microsomes assessed as 6,7-hydroxydebrisoquine formation at 500 uM after 180 mins by NMR analysis. Conditions: 3 h. An outline of the steps: as §1
Data set [7] is described as follows: Drug metabolism in marmoset liver microsomes treated with [14C]debrisoquine at 500 uM after 120 mins by radio-HPLC chromatography. The settings on record: 2 h. An outline of the steps:
(§2)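 Pooled male marmoset liver microsomes (5 mg/ml, batch 1) incubated with [14C]debrisoquine 500 µM, NADPH 6 mM, Tris-HCl 50 mM pH 7.69, 37°C, 120 min. Protein precipitated, supernatant injected on C18 reversed-phase HPLC with 10 mM TFA/acetonitrile linear gradient over 40 min. Detection by UV at 211 nm, radioactivity flow detector, and ESI+ LC-MS/MS with product ion spectra.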

The nature of data set [8]: Drug metabolism in marmoset liver microsomes treated with [14C]debrisoquine at 500 uM after 180 mins by NMR analysis. Conditions: 3 h. In short, it runs like this: as §1
A short description of data set [9]: Drug metabolism in marmoset liver microsomes treated with [14C]debrisoquine at 500 uM after 120 mins by LC/MS/MS analysis. The settings on record: 2 h. In short, it runs like this: as §2
Data set [10] is described as follows: Drug metabolism in marmoset liver microsomes assessed as 4-hydroxydebrisoquine formation at 500 uM after 120 mins by radio-HPLC chromatography. Conditions: 2 h. An outline of the steps: as §2
The nature of data set [11]: Drug metabolism in marmoset liver microsomes assessed as metabolite MF-1 formation at 500 uM after 120 mins by radio-HPLC chromatography. The settings on record: 2 h. An outline of the steps: as §2
Data set [12] in a line: Drug metabolism in marmoset liver microsomes assessed as metabolite MF-3 formation at 500 uM after 120 mins by radio-HPLC chromatography. Conditions: 2 h. An outline of the steps:
as §2

Data set [13] in a line: Drug metabolism in marmoset liver microsomes assessed as 4-hydroxydebrisoquine formation at 500 uM after 120 mins by LC/MS/MS analysis. The settings on record: 2 h. In short, it runs like this:
as §2

Data set [14] can be described thus: Drug metabolism in marmoset liver microsomes assessed as metabolite MF-1 formation at 500 uM after 120 mins by LC/MS/MS analysis. The settings on record: 2 h. An outline of the steps: as §2
A short description of data set [15]: Drug metabolism in marmoset liver microsomes assessed as metabolite MF-3 formation at 500 uM after 120 mins by LC/MS/MS analysis. Conditions: 2 h. In short, it runs like this: as §2

As for `N=C(N)N1CCc2ccccc2C1.O=S(=O)(O)O`, the Drug metabolism result in data set [1], in [2], in [3], in data set [4], in data set [5] and in data set [6] was “metabolite_detected” throughout.

With `N=C(N)N1Cc2ccccc2C(O)C1` (stereo not given), the Drug metabolism entry in data set [7], in data set [8] and in data set [9] was “metabolite_detected” in each case.

As for `N=C(N)N1CCc2cccc(O)c2C1`, in data set [8], the Drug metabolism entry is given as “metabolite_detected”.

Consider `N=C(N)N1CCc2cc(O)c(O)cc2C1`, for which, in [8], the Drug metabolism entry is “metabolite_detected”.

In the case of `N=C(N)N1CCc2c(O)cccc2C1`, the Drug metabolism result in [8] was “metabolite_detected”.

Regarding `N=C(N)N1CCc2cc(O)ccc2C1`, in data set [8], the Drug metabolism result is listed as “metabolite_detected”.

Regarding `N=C(N)N1CCc2ccc(O)cc2C1`, the Drug metabolism entry in data set [8] is “metabolite_detected”.

Regarding `N=[14C](N)N1CCc2ccccc2C1`, the Drug metabolism result in data set [10], in [11], in data set [12], in data set [13], in data set [14] and in data set [15] was “metabolite_detected” each time.

Values taken from ChEMBL document CHEMBL3525997, “Debrisoquine metabolism and CYP2D expression in marmoset liver microsomes” (Drug Metab Dispos, 2012).
